PMI activator = increases human mannose-6-phosphate isomerase activity | P34949 | purified human PMI, coupled resazurin fluorescence, 20 min; hits give high values; 1 = vehicle control, 0 substrate-free wells | activation factor at 20 µM | 190,000 compounds, 0.005% hits | AID 1214;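 active = activation factor of 2 or more at 20 µM, relative to plate controls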
Target sequence (P34949 whole entry, looked up): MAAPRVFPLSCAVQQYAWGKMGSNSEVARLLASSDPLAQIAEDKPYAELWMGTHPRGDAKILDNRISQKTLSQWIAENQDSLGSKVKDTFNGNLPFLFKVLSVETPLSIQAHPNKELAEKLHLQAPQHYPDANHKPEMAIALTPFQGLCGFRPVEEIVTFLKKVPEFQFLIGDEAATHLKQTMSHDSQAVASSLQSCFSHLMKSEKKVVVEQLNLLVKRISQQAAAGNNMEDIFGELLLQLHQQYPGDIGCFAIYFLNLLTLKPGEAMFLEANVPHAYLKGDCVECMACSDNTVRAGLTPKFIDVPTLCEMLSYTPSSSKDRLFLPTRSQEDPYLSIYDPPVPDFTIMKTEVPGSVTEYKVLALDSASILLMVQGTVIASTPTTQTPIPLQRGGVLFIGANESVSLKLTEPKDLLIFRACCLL
Rad51 HR inh = blocks human Rad51 in homologous recombination. hRad51 DNA strand exchange, fluorescence dequenching. inhibition, % at 10 µM. AID 1385. Q06609. 200,000 compounds, 0.085% hits;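 active = inhibition above 40% at the single screening dose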
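Test system: preformed human Rad51 ssDNA filaments. Compound dosing: single dose, 10 µM final compound. Incubation: filaments 15 min 37 °C, then compound 30 min. Technique: FRET fluorescence dequenching, excitation 485 nm, emission 520 nm. Read-out basis: percent inhibition from fluorescence, normalised to plate control and blank means. Benchmarks: plate controls and plate blanks.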
WT yeast gro inh = growth inhibition of WT yeast, mitochondrial fusion screen; mitochondrial fusion phenotypic screen, WT strain; inhibition, % at 10 µM; 190,000 compounds, 2.1% hits; AID 1362; in the data active = inhibition above about 58%; tested in S. cerevisiae
PMI act satM6P = PMI (human) activation, high substrate. activation factor at 20 µM. 190,000 compounds, 0.34% hits. coupled PMI enzyme assay, resazurin fluorescence, 20 min; hits give high values; 1 = untreated enzyme, 0 = substrate-free blank;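 active = activation factor of 2 or more at 20 µM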
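assay system = human phosphomannose isomerase with PGI, G6PDH, diaphorase coupling enzymes | quantity = 15 ng/mL PMI | incubation = enzyme reaction with compound 20 min at room temperature | medium = HEPES pH 7.4 buffer with MgCl2 and Tween-20 | compound dosing = one concentration, 20 µM, in 1% DMSO | measured by = Diaphorase-driven resazurin-to-resorufin fluorescence, excitation 544, emission 590 nm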
m-calpain inh = blocks pig calpain II enzyme activity. purified calpain II, fluorogenic peptide substrate, 30 min. inhibition, % at 16 µM. 220,000 compounds, 0.37% hits. AID 1236;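 active = inhibition above about 50%, limit read from the data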
L major viab = inhibitors of Leishmania major promastigote growth; Leishmania major promastigotes, resazurin fluorescence viability; inhibition, % at 10 µM; 200,000 compounds, 9% hits; AID 1063; in the data active = inhibition above about 50%;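 note: promastigotes grown with compound for 44 hours at 28 °C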
Large screens that a line does not name were inactive. The list is not random: actives were taken first. Their share in the collection is about 9.8%.

C=CCN(CC=C)C(=O)CCc1nnc(CCc2c[nH]c3ccccc23)o1	none
Cc1ccc(-n2c(C)cc(/C=N/NC(=O)c3ccc(CN4CCOCC4)cc3)c2C)cc1	L major viab 53
Cc1ccc(NC(=S)N2CCC(c3ccc(C)cc3)C2)cc1 (centres undefined)	WT yeast gro inh 75.0 (no result: Rad51 HR inh)
O=C(O)C1CCCCC1C(=O)NCCc1c[nH]c2ccccc12 (centres undefined)	none
COC(=O)[C@H](CC(C)C)NC(=O)N1CCC(C)CC1	none (no result: PMI activator, WT yeast gro inh, PMI act satM6P, L major viab)
COC(=O)Nc1ccc(S(=O)(=O)N2CCC(C(=O)NC3CCCCC3)CC2)cc1	none
CC(C)[C@H](NC(=O)c1ccccc1)C(=O)OCC(=O)N1CC2(C)CC1CC(C)(C)C2 (some centres undefined)	L major viab 53
Cc1nn(C)c(Sc2ccccc2N)c1[N+](=O)[O-]	none
Cc1cccc(NC(=O)/C=C/c2ccc([N+](=O)[O-])s2)c1	L major viab 100
CCCCN(CC)S(=O)(=O)c1ccc(C(=O)N(CCCN(C)C)c2nc3cc(C)cc(C)c3s2)cc1	WT yeast gro inh 96, L major viab 100
COc1ccc(Nc2nc(C)c(-c3ccccc3)s2)cc1	WT yeast gro inh 66
Cc1ccc(/C(N)=N/OC(=O)c2ccc3c(c2)OCO3)cc1	L major viab 51
CNC(=O)COC(=O)c1ccc(OCC(=O)Nc2ccccc2OC)c(OC)c1	none
COc1ccc(C(CCNCc2ccccc2)c2ccc(F)cc2)cc1 (centres undefined)	WT yeast gro inh 60, L major viab 99
CCOC(=O)Cc1csc(NC(=O)COc2cc(C)cc(C)c2)n1	none
CCC1NC(=S)NC(C)=C1C(=O)c1ccccc1 (centres undefined)	none
C=CCN(c1ccc(C(=O)Nc2ccc(C)c(C)c2)cc1)S(C)(=O)=O	L major viab 55
CCOC(=O)c1ccc(Nc2ncccc2[N+](=O)[O-])cc1	none
Cc1ccc(NC(=O)NCC2CCN(Cc3cccc(Cl)c3)CC2)cc1Cl	WT yeast gro inh 82, L major viab 87
CC(C)(C)OC(=O)N/N=C\c1ccc([N+](=O)[O-])s1	L major viab 80
CCOC(=O)N1CCC(NS(=O)(=O)c2ccc(C#N)cc2)CC1	none (no result: PMI activator, WT yeast gro inh, PMI act satM6P, L major viab)
CCOP(=O)(OCC)C(Nc1cccc(C(F)(F)F)c1)c1ccc(F)cc1 (centres undefined)	none
COC(=O)c1ccc(C2c3c(oc4ccc(Cl)cc4c3=O)C(=O)N2CCN2CCOCC2)cc1 (centres undefined)	none (no result: PMI activator, WT yeast gro inh, PMI act satM6P, L major viab)
COCC(C)NC(=O)C(C)Oc1ccccc1 (centres undefined)	none (no result: Rad51 HR inh)
CC(C)(O)C#Cc1ccc(CN2CCN(Cc3ccccc3)C(CCO)C2)cc1 (centres undefined)	none (no result: Rad51 HR inh)
CN1CCN(c2nc(-c3ccccc3)c3cc(Cl)ccc3n2)CC1	L major viab 86
COc1ccc(-c2nn(-c3ccccc3)cc2/C=N/NC(=O)c2ccc3c(c2)OCO3)cc1	none (no result: Rad51 HR inh)
CN(c1cccc(NC(=O)CN(c2cccc(Cl)c2)S(=O)(=O)c2ccccc2)c1)S(C)(=O)=O	none
COc1cc(OC)c(N(C)S(=O)(=O)c2cccc(C(=O)OCC(=O)NCc3ccco3)c2)cc1Cl	L major viab 53 (no result: Rad51 HR inh)
O=C(Nc1cc(Sc2nc3ccccc3s2)cc([N+](=O)[O-])c1)c1ccccc1	L major viab 99.7 (no result: Rad51 HR inh)
COc1ccc(NS(=O)(=O)c2cccc(C(=O)N/N=C/c3cccs3)c2)cc1	L major viab 53
COc1ccccc1NS(=O)(=O)c1cccc(C(=O)N/N=C/c2ccc(N3CCOCC3)cc2)c1	L major viab 52
NCCc1nnc(SCc2c(Cl)cccc2Cl)o1	none (no result: PMI activator, WT yeast gro inh, PMI act satM6P, L major viab)
CCn1c(=N)n(CC(O)COc2cccc(C)c2)c2ccccc21 (centres undefined)	L major viab 57.9
Brc1ccc(C2=CC(c3ccco3)n3nnnc3N2)cc1 (centres undefined)	none (no result: PMI activator, WT yeast gro inh, PMI act satM6P, L major viab)
CCOC(=O)c1cnc2ccc(OCC)cc2c1N1CCN(c2ccccc2)CC1	WT yeast gro inh 74
NC(=O)CC1C(=O)N(c2ccc(F)cc2)C(=O)N1NC(=O)CCc1ccccc1 (centres undefined)	none
C=CCNc1nc(-c2ccccn2)nnc1-c1ccccc1	L major viab 100
Cn1cccc1/C=N/n1c(-c2ccc(Cl)cc2)n[nH]c1=S	none
CC(/C=C/c1ccccc1)=N/NC(=O)CNC(=O)c1ccc2c(c1)OCO2	none (no result: Rad51 HR inh)
O=C(Nc1ccccc1)/C(=C/c1ccccc1)c1ccccc1	L major viab 98
CCN(CC)CCN1C(=O)c2ccccc2NC1c1ccc(C)cc1 (centres undefined)	L major viab 57
CCOC(=O)c1ccc(NC(=O)c2ccc(CN3CCOCC3)cc2)cc1	L major viab 84
CSc1ccccc1Nc1ncnc(N)n1	none (no result: PMI activator, WT yeast gro inh, PMI act satM6P, L major viab)
Cc1cc(N/N=C/c2ccccc2[N+](=O)[O-])nc(-n2nc(C)cc2C)n1	none (no result: PMI activator, WT yeast gro inh, PMI act satM6P, L major viab)
O=C(Nc1ccc2nc(-c3cccnc3)[nH]c2c1)C1CCCCC1	L major viab 68
CCCCNC(=O)C1c2ccccc2Oc2ccccc21	none
Cc1ccccc1Cn1c(=O)n(CC2CCC(C(=O)NCCc3ccccc3)CC2)c(=O)c2ccccc21 (centres undefined)	m-calpain inh 66
CCN(CC)CCNC(=O)c1ccc(NC(=O)c2ccc(Cl)c(S(=O)(=O)N3CCCCCC3)c2)cc1	none (no result: PMI activator, WT yeast gro inh, PMI act satM6P, L major viab)
COc1ccc(/C=C2\CN(Cc3ccccc3)C/C(=C\c3ccc(OC)cc3)C2=O)cc1	L major viab 100 (no result: Rad51 HR inh)
Cc1ccc(N2CN=C3SCC(=O)N3C2)cc1C	none
Cc1cc(N/N=C/c2ccc(O)cc2O)nc(-n2nc(C)cc2C)n1	L major viab 100
Cc1cccc(C)c1-n1c(C)nn(CC2CC2)c1=O	none
Cc1cccc(NNC(N)=S)c1C	none (no result: Rad51 HR inh)
CCOC(=O)c1c(C)n(C)c2ccc(OCC(O)CN3CCC(C)CC3)cc12 (centres undefined)	none
OCCCCNCc1ccc(OCc2ccc(Cl)cc2)cc1	L major viab 100
COc1ccc(/C=N/NC(=O)c2cccc([N+](=O)[O-])c2)cc1OC(=O)c1ccccc1	none
C=CCSc1nnc(-c2cc3c(s2)-c2ccccc2CC3)o1	WT yeast gro inh 65.7
COc1ccc(NC(=O)Cn2nnc(-c3ccccc3N)n2)cc1OC	none
CN(C)c1ccc(/C=N/Nc2ccc(-n3ccnc3)nn2)cc1	PMI act satM6P 2.2
